Experimental data taken from publication PMC3736091 (Molecular cancer therapeutics, 2013).
Where “and” joins values, the source holds several entries; their conditions need not be identical. Identical values can stand only once. Marks after values point to notes of the source that are not given here.

Key:
ATM [1] = biological target: T1, ATM (Homo sapiens, UniProt Q13315); details: read-out: Enzyme IC50 ATM; purified enzyme; data previously reported; cited from earlier work
ATR = ATR (Homo sapiens, UniProt Q13535); details: read-out: Enzyme IC50 ATR; purified enzyme; data previously reported; cited from earlier work
SW620 xenografts = assay: Anti-tumour efficacy, SW620 xenografts; format: in vivo, mice
HCT116-N7 xenografts = assay: Anti-tumour efficacy, HCT116-N7 xenografts; format: in vivo, mice
Body weight = format: in vivo, mice; details: for Maximum body weight loss: SW620 xenograft studies
SW620 cells = assay: Clonogenic survival assay, SW620; format: cell-based, human; details: for Enhancement factor: 1 μM KU59403
Outline: (§1)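 Clonogenic assay in RPMI 1640 + 10% FBS, 37°C, 5% CO2, <30 passages; HCT116-N7 stably expresses HPV16 E6. Exponentially growing cells had 16 h exposure to cytotoxic (etoposide, doxorubicin or camptothecin; etoposide 1 μM for the bar data) ± test compound 1 μM in 0.5% DMSO, then were seeded for colonies. Survival was normalised to DMSO or inhibitor-alone control. Enhancement factor = survival cytotoxic alone ÷ survival combination, per experiment; 3 independent experiments.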

LoVo cells = assay: Clonogenic survival assay, LoVo; format: cell-based, human; details: for % Survival Cytotoxic alone / Enhancement factor / % Survival Cytotoxic + KU59403: LoVo; for Enhancement factor: 1 μM KU59403
Outline: as §1

ATM [2] = biological target: T1, ATM; assay: Enzyme inhibition, purified ATM; format: biochemical
Outline: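 Enzymes were isolated from HeLa cells: ATM plus DNA-PK, PI3K, ATR, PI4K and mTOR. Activity was measured across increasing test compound concentrations. IC50 was calculated from sigmoid plots of inhibitor concentration versus activity. Values are the mean of five independent experiments.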

HCT116 cells = assay: Clonogenic survival assay, HCT116; format: cell-based, human; details: HCT116, etoposide 1 μM + KU59403 1 μM (Figure 1D)
Outline: as §1

HCT116-N7 cells = assay: Clonogenic survival assay, HCT116-N7; format: cell-based, human; details: HCT116-N7, etoposide 1 μM + KU59403 1 μM (Figure 1D)
Outline: as §1

MDA-MB-231 cells = assay: Clonogenic survival assay, MDA-MB-231; format: cell-based, human; details: MDA-MB-231, etoposide 1 μM + KU59403 1 μM (Figure 1D)
Outline: as §1

[3] = biological target: ATM activity in SW620 cells (Homo sapiens, UniProt Q13315); assay: Inhibition of cellular ATM activity, SW620; format: cell-based; details: 1 μM
[4] = test system: ATM activity in MDA-MB231 cells; assay: Inhibition of IR-induced ATM activity, MDA-MB231; format: cell-based, human; details: 1 μM
[5] = biological target: ATM activity in HCT116 cells (Homo sapiens, UniProt Q13315); assay: Inhibition of IR-induced ATM activity, HCT116; format: cell-based; details: 1 μM
[6] = Plasma and tumour concentrations in SW620 tumour-bearing nude mice; format: in vivo
Outline: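 Female CD-1 nude mice carried SW620 s.c. flank xenografts (1×10^7 cells) of ~650 mm³. Test compound was given at 50 mg/kg i.p. in equimolar phosphoric acid/saline, pH 4. The comparator ATM inhibitor was given at 10 mg/kg i.p. in phosphoric acid, 5% DMSO, 10% encapsin, pH 4. Dosing volume was 10 ml/kg. Plasma and tumour were sampled at 1 and 4 h and analysed by HPLC; the tumour detection limit was 0.5 μM.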

[7] = Plasma and tissue concentrations in Balb/C mice; format: in vivo; details: 25 mg/kg i.v., female Balb/C mice, at 4 hr
Outline: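 Female Balb/C mice (non-tumour-bearing) received 25 mg/kg i.v. (10 ml/kg) in equimolar phosphoric acid/saline, pH 4. At time points to 4 h, mice were bled by terminal cardiac puncture. Plasma was stored at −20 °C; brain, liver, spleen and lung were snap frozen and homogenised in PBS (1:3 w/v). Samples underwent HPLC against a plasma standard curve (0.05-10 μg/ml); tissue was quantified by method of addition. n = 3 mice per time point.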

human tumour cell lines = assay: Concentration needed for in vitro chemo- and radio-sensitisation; format: cell-based
[8] = etopophos (equivalent to 10 mg/kg etoposide) daily ×5 alone
[9] = KU59403 12.5 mg/kg 2× daily ×5 alone
[10] = KU59403 25 mg/kg daily ×5 alone
[11] = etopophos + KU59403 6 mg/kg 2× daily ×5
[12] = etopophos + KU59403 12.5 mg/kg 1× daily ×5 5 hr post
[13] = etopophos + KU59403 12.5 mg/kg 1× daily ×5 concurrent
[14] = etopophos + KU59403 12.5 mg/kg 2× daily ×5
[15] = etopophos + KU59403 25 mg/kg 2× daily ×5
[16] = irinotecan + KU59403 25 mg/kg daily ×5
[17] = etopophos 11.35 mg/kg i.p. daily ×5 + KU59403 25 mg/kg i.p. twice daily for 5 days

T1 sequence (Q13315 whole entry): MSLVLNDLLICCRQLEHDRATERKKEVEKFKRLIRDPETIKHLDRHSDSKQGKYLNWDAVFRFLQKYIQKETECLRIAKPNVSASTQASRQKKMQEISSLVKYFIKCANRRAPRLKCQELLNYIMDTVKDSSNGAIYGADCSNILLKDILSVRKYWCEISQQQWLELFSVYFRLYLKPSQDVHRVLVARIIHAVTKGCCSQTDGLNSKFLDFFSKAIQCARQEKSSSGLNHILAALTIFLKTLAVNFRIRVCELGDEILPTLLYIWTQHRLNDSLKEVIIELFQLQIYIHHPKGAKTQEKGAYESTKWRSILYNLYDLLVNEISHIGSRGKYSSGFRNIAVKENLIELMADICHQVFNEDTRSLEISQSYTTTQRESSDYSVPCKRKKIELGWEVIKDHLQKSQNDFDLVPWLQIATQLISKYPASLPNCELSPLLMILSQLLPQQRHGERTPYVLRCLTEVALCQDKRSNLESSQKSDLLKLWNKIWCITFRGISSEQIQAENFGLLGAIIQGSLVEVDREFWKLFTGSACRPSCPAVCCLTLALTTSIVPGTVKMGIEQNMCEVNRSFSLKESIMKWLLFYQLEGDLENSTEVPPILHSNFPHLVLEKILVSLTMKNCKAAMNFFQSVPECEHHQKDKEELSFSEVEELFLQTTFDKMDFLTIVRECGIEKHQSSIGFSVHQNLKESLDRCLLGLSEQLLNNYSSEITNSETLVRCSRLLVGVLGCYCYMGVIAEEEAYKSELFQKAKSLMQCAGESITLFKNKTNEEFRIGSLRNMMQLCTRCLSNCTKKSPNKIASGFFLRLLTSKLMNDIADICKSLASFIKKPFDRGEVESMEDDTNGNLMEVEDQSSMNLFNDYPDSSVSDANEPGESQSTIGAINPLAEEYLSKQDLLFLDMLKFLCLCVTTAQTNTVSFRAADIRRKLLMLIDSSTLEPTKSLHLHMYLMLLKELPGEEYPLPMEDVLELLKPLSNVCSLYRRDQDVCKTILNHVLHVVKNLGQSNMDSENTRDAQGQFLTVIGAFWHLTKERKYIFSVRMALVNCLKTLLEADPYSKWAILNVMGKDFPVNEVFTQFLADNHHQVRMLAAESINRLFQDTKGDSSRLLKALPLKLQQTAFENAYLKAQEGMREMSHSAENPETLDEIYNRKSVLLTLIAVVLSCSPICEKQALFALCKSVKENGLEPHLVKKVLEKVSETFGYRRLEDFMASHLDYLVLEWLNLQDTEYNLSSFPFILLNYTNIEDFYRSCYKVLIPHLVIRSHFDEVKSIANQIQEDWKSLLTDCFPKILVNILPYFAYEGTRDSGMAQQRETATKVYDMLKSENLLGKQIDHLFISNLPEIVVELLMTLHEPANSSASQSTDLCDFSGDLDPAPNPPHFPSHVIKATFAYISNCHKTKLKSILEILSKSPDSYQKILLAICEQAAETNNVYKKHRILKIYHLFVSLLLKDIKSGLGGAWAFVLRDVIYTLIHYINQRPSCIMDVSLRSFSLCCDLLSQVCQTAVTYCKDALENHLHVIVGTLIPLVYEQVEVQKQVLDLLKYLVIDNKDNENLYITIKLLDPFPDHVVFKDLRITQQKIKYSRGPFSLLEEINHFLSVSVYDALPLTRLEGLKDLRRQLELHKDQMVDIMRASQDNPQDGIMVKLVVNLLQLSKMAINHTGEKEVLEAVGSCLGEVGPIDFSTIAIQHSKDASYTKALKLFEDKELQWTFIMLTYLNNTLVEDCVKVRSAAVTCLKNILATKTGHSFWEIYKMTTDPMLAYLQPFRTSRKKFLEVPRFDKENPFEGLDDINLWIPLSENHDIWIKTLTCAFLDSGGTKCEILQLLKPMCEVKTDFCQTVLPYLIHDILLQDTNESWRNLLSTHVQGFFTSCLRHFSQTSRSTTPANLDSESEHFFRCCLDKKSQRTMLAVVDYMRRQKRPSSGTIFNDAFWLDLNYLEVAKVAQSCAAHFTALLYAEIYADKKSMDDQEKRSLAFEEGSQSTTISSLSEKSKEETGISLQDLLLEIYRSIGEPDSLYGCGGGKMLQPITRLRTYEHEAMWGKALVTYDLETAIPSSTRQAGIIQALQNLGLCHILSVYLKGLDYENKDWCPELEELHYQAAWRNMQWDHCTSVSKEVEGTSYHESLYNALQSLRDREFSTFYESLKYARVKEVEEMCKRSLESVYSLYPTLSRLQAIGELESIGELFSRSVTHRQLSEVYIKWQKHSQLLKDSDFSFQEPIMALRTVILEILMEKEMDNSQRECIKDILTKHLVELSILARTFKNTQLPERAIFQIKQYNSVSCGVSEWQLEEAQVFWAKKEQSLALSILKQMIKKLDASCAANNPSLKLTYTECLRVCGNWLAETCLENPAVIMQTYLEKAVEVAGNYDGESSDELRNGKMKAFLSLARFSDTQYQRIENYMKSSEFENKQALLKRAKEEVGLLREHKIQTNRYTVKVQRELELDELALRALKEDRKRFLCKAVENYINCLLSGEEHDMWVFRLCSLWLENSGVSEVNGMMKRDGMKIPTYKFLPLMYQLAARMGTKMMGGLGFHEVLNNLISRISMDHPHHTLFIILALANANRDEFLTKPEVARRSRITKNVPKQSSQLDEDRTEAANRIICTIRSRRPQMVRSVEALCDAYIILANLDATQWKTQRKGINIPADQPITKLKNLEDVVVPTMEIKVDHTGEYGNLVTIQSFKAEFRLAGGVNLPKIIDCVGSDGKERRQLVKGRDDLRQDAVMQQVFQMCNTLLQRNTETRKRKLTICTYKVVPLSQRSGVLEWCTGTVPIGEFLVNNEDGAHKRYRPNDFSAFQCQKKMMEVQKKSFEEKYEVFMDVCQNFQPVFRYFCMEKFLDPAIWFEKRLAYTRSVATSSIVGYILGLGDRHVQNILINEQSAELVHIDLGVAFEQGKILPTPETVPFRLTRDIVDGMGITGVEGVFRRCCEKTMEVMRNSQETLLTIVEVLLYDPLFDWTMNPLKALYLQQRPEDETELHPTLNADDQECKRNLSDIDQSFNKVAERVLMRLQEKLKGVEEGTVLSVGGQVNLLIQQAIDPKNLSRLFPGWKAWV
ATM activity in HCT116 cells, sequence (Q13315 whole entry): as above
ATM activity in SW620 cells, sequence (Q13315 whole entry): as above

## O=c1cc(N2CCOCC2)oc2c(-c3ccccc3)cccc12 [LY294002]
ATM [1]
  IC50: > 100 µM
ATR
  IC50: 100 µM

## COc1cc([C@@H]2c3cc4c(cc3[C@@H](O[C@@H]3O[C@@H]5CO[C@@H](C)O[C@H]5[C@H](O)[C@H]3O)[C@H]3COC(=O)[C@H]23)OCO4)cc(OC)c1OP(=O)(O)O [etopophos, Etoposide phosphate, reference compound]
SW620 xenografts; [8]
  Delay: 4 days
  Time to RTV4: 10.5 days
HCT116-N7 xenografts; etopophos 11.35 mg/kg i.p. daily for 5 days alone
  Median time to RTV4: 5.5 days
Body weight; [8]
  Nadir % Starting Body weight: 98.6%
Body weight; given as a single agent
  Maximum body weight loss: < 2%

## COc1cccc2c1C(=O)c1c(O)c3c(c(O)c1C2=O)C[C@@](O)(C(=O)CO)C[C@@H]3O[C@H]1C[C@H](N)[C@H](O)[C@H](C)O1 [Doxorubicin, doxorubicin, reference compound]
SW620 cells; SW620, cytotoxic 10 nM, 16 hr
  % Survival Cytotoxic alone: 50 ± 9%
SW620 cells; SW620, cytotoxic 100 nM, 16 hr
  % Survival Cytotoxic alone: 0.02 ± 0.01%
LoVo cells; cytotoxic 10 nM, 16 hr
  % Survival Cytotoxic alone: 47 ± 3.1%
LoVo cells; cytotoxic 100 nM, 16 hr
  % Survival Cytotoxic alone: 2.1 ± 0.5%

## CN1CCN(CCC(=O)Nc2ccc3c(c2)Sc2cccc(-c4cc(=O)cc(N5CCOCC5)o4)c2S3)CC1 [KU59403]
ATM [2]
  Specificity for ATM over other members of the PI3K (PIKK) family tested: at least 1000 fold
SW620 cells; SW620, camptothecin 10 nM + 1 μM KU59403, 16 hr
  % Survival Cytotoxic + KU59403: 0.71 ± 0.35 %
SW620 cells; SW620, camptothecin 10 nM
  Enhancement factor: 4 and 4.3 ± 2.8
SW620 cells; SW620, doxorubicin 10 nM + 1 μM KU59403, 16 hr
  % Survival Cytotoxic + KU59403: 17 ± 0.2 %
SW620 cells; SW620, doxorubicin 10 nM
  Enhancement factor: 2.9 ± 0.6
SW620 cells; SW620, doxorubicin 100 nM + 1 μM KU59403, 16 hr
  % Survival Cytotoxic + KU59403: 0.01 ± .001%
SW620 cells; SW620, doxorubicin 100 nM
  Enhancement factor: 1.8 ± 0.7
SW620 cells; SW620, etoposide 100 nM + 1 μM KU59403, 16 hr
  % Survival Cytotoxic + KU59403: 35 ± 12 %
SW620 cells; SW620, etoposide 100 nM
  Enhancement factor: 2.9 ± 1.5
SW620 cells; SW620, etoposide 1 μM + 1 μM KU59403, 16 hr
  % Survival Cytotoxic + KU59403: 0.41 ± 0.23 %
SW620 cells; SW620, etoposide 1 μM + KU59403 1 μM (Figure 1D)
  Enhancement of etoposide cytotoxicity: 11.9 ± 4.7 fold and 12 fold
SW620 cells; SW620, etoposide 1 μM
  Enhancement factor: 12 ± 7
SW620 cells; SW620 cells, KU59403 1 μM alone, 16 hr
  % survival, inhibitor alone: 91± 6%
LoVo cells; LoVo cells, KU59403 1 μM alone, 16 hr
  % survival, inhibitor alone: 88± 7%
LoVo cells; camptothecin 10 nM
  Enhancement factor: 7 and 6.9 ± 3.8
LoVo cells; doxorubicin 10 nM + 1 μM KU59403, 16 hr
  % Survival Cytotoxic + KU59403: 16 ± 6.9 %
LoVo cells; doxorubicin 10 nM
  Enhancement factor: 3.2 ± 1
LoVo cells; doxorubicin 100 nM + 1 μM KU59403, 16 hr
  % Survival Cytotoxic + KU59403: 0.35 ± 0.04 %
LoVo cells; doxorubicin 100 nM
  Enhancement factor: 6.1 ± 2.1
LoVo cells; etoposide 100 nM + 1 μM KU59403, 16 hr
  % Survival Cytotoxic + KU59403: 18 ± 0.5 %
LoVo cells; etoposide 100 nM
  Enhancement factor: 3.3 ± 0.4
LoVo cells; etoposide 1 μM + 1 μM KU59403, 16 hr
  % Survival Cytotoxic + KU59403: 1.1 ± 0.2 %
LoVo cells; etoposide 1 μM
  Enhancement factor: 3.8 ± 1.5
HCT116 cells
  Enhancement of etoposide cytotoxicity: 2.3 ± 1.6 fold
HCT116-N7 cells
  Enhancement of etoposide cytotoxicity: 3.8 ± 2.5 fold
MDA-MB-231 cells
  Enhancement of etoposide cytotoxicity: 3.8 ± 1.8 fold
[3]
  Inhibition of ATM activity: > 50%
[4]
  Inhibition of IR-induced ATM activity: approximately 50%
[5]
  Inhibition of IR-induced ATM activity: > 50%
[6]; 50 mg/kg i.p., SW620-bearing nude mice
  Time plasma concentration maintained: at least 4 hours
[6]; 50 mg/kg i.p., SW620 xenograft, 4 hour time point
  Tumour concentration: 1.9 µM
[6]; single dose 50 mg/kg i.p., SW620-bearing nude mice, 1 and 4 hours
  Plasma concentration: 5 µM
[7]
  Plasma concentration: less than 0.1 μM
SW620 xenografts; [9]
  Delay: 0.5 days
  Time to RTV4: 7 days
SW620 xenografts; [10]
  Delay: 5.5 days
  Time to RTV4: 12 days
SW620 xenografts; KU59403 25 mg/kg twice daily, SW620 xenografts
  Increase in etopophos-induced tumour growth delay: 3 fold
SW620 xenografts; [11]
  Delay: 5.5 days
  Enhancement (%): 38%
  Time to RTV4: 12 days
SW620 xenografts; [12]
  Delay: 3.5 days
  Time to RTV4: 10 days
SW620 xenografts; [13]
  Delay: 10 days
  Enhancement (%): 150%
  Time to RTV4: 16.5 days
SW620 xenografts; [14]
  Delay: 8.5 days
  Enhancement (%): 113 ^§ %
  Time to RTV4: 15 days
SW620 xenografts; [15]
  Delay: 11.5 days
  Time to RTV4: 18 days
SW620 xenografts; etopophos + KU59403 25 mg/kg 2× daily ×5, 25 mg/kg
  Enhancement (%): 190 ^* %
SW620 xenografts; [16]
  Delay: 19.5 days
  Time to RTV4: 26 days
SW620 xenografts; irinotecan + KU59403 25 mg/kg daily ×5, 25 mg/kg
  Enhancement (%): 144% and 144 ^* %
HCT116-N7 xenografts; KU59403 25 mg/kg twice daily, HCT116-N7 xenografts
  Increase in etopophos-induced tumour growth delay: 3 fold
HCT116-N7 xenografts; [17]
  Enhancement of etopophos activity: 300%
  Etopophos-induced tumour growth delay: 8.5 days
Body weight; [9]
  Nadir % Starting Body weight: 100%
Body weight; [10]
  Nadir % Starting Body weight: 99.7%
Body weight; combination of KU59403 and etopophos
  Maximum body weight loss: 7%
Body weight; [11]
  Nadir % Starting Body weight: 96.9%
Body weight; [12]
  Nadir % Starting Body weight: 94.3%
Body weight; [13]
  Nadir % Starting Body weight: 96.5%
Body weight; [14]
  Nadir % Starting Body weight: 94.9%
Body weight; [15]
  Nadir % Starting Body weight: 93.3%
Body weight; given as a single agent
  Maximum body weight loss: < 2%
Body weight; [16]
  Nadir % Starting Body weight: 100%
Human tumour cell lines
  Concentration at which an effective chemo-sensitiser: 1 µM
